The species named for test [1] is Cavia porcellus. Description: Inhibition of leukotriene-induced contractions of peripheral guinea pig lung strip. It is filed as functional, organism-based. Put shortly: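 Peripheral guinea pig lung parenchymal strips were challenged with single spasmogen concentrations (LTC4, LTD4 or LTE4), washed, equilibrated, then rechallenged with or without compound. Compound was preincubated at least 5 min before spasmogen. Each tissue served as its own control and was standardized with 1 μM histamine.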

The subject of test [2] is Cavia porcellus. Description: (§1) Tested in vivo for LTD4-induced […] after oral administration by Dermal wheal assay method. It is filed as functional. Put shortly: (§2)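 Guinea pigs dosed orally, usually at a single dose, with full dose-response curves for selected compounds. Read-out was antagonism of wheal and flare from intradermal injection of 100 ng LTD4. Five or more animals per dose.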

Test [3] deals with Cavia porcellus CysLT1 receptor. Description: In vitro binding affinity against cysteinyl leukotriene D4 receptor from guinea pig lung membrane.
The subject of test [4] is Cavia porcellus. Description: (§3) Tested in vivo for antigen-induced systemic anaphylaxis after oral administration. Type of test: functional.
Test [5] concerns Cavia porcellus. The test is described as §3. It is filed as functional. The arrangement: concentration or dose not given beside the values.
Test [6] has as its system Cavia porcellus. Described as §1. Type of test: functional. The arrangement: concentration or dose not given beside the values. Put shortly:
as §2

Test [7] has as its system Cavia porcellus. Description: Tested in vivo for LTD4-induced […] after oral administration by Dermal wheal assay method; inactive. Type of test: functional, organism-based. Put shortly: as §2
In test [8] the test system is Cavia porcellus. Description: Tested in vivo for antigen-induced systemic anaphylaxis after oral administration; inactive. Type of test: functional, organism-based.

Structures are written as SMILES. The source made the active and inactive calls. No cut-off for these calls is given here. Some results are limits rather than exact numbers.

Experimental findings from ChEMBL document CHEMBL1125146, “The development of a novel series of (quinolin-2-ylmethoxy)phenyl-containing compounds as high-affinity leukotriene receptor antagonists. 3. Structural variation of the acidic side chain to give antagonists of enhanced potency” (J Med Chem, 1990) are described below.

Broadly, the IC50 is the concentration needed to halve the response being measured. What is called ED50 is the dose at which the effect has come halfway, by size or by number of responders. For orientation: Ki means the dissociation constant of the complex between target and ligand, obtained from inhibition or displacement. For `CC(CCc1nnn[nH]1)Cc1ccc(OCc2ccc3ccccc3n2)cc1` (stereo unspecified), in the test filed under Cavia porcellus [1], half-maximal inhibition (IC50) required 27 nM. Also, the ED50 in the test on Cavia porcellus [2] was determined as 2.5 mg/kg; with Cavia porcellus [4] it was 1.2 mg/kg. Besides, in test [3], the Ki worked out at 12 nM.

By Inhibition is commonly meant the share of the control response that was lost under treatment. Compound `COc1cc(C(=O)NS(=O)(=O)c2ccccc2)ccc1Cn1ncc2ccc(NC(=O)OC3CCCC3)cc21` [ICI-198615] displayed an IC50 in the test filed under Cavia porcellus [1] of 0.4 nM. In the test with Cavia porcellus [2], the ED50 is over 30 mg/kg. The same compound registered a Ki in test [3] of 0.2 nM. This compound also returned an Inhibition in the test with Cavia porcellus [5] of 0%.

As for `CC(CCc1cccc(OCc2ccc3ccccc3n2)c1)CC(=O)O` (stereo unspecified), the IC50 in the test filed under Cavia porcellus [1] worked out at 800 nM. Moreover, the Ki in test [3] came to 70 nM.

In turn, `c1ccc2nc(COc3ccc(OCCCc4nnn[nH]4)cc3)ccc2c1` registered an IC50 in the test listed under Cavia porcellus [1] of 250 nM. Moreover, the Ki in test [3] stood at 69 nM.

`CC(CCc1nnn[nH]1)Cc1cccc(OCc2ccc3ccccc3n2)c1` (stereo unspecified): the IC50 in the test filed under Cavia porcellus [1] worked out at 150 nM. Besides, the Inhibition in the test with Cavia porcellus [6] was found to be 40%. Also, the Ki in test [3] was 34 nM.

As for `CC(CCCc1cccc(OCc2ccc3ccccc3n2)c1)C(=O)O` (stereo unspecified), the IC50 in the test listed under Cavia porcellus [1] was determined as 75 nM. In test [3], this compound returned an inhibition constant (Ki) of 85 nM.

With `CCCC(CCc1nnn[nH]1)Cc1ccc(OCc2ccc3ccccc3n2)cc1` (stereo unspecified), 32 nM corresponded to half-maximal inhibition in the test listed under Cavia porcellus [1] (IC50). Further, the values for the ED50 in the test with Cavia porcellus [2] and in the test with Cavia porcellus [4] were 7.2 mg/kg and 7 mg/kg, respectively.

In the test filed under Cavia porcellus [1], `c1ccc2nc(COc3ccc(CCCCc4nnn[nH]4)cc3)ccc2c1` came in with an IC50 of 45 nM. For the same compound, the values for the Inhibition in the test with Cavia porcellus [6] and with Cavia porcellus [5] were 38% and 100%, respectively.

`c1ccc2nc(COc3ccc(CCC4(Cc5nnn[nH]5)CCCC4)cc3)ccc2c1` came in with a half-maximal inhibitory concentration (IC50) in the test listed under Cavia porcellus [1] of 37 nM. The 50% effective dose (ED50) in the test on Cavia porcellus [2] came out at 4.2 mg/kg; in the test on Cavia porcellus [4], 2.8 mg/kg. The Ki in test [3] is 25 nM.

With `O=C(O)CC1(CCc2ccc(OCc3ccc4ccccc4n3)cc2)CCCC1`, it took 60 nM to reach half-maximal inhibition in the test filed under Cavia porcellus [1] (IC50). In addition, the Inhibition worked out at 73% with Cavia porcellus [6] and 17% in the test with Cavia porcellus [5]. The Ki in test [3] is listed as 51 nM.

In the test listed under Cavia porcellus [1], `CC(CCc1cccc(OCc2ccc3ccccc3n2)c1)Cc1nnn[nH]1` (stereo unspecified) displayed an IC50 of 45 nM. For the same compound, the ED50 with Cavia porcellus [2] turned out to be 2.8 mg/kg. Further, the Ki in test [3] is 17 nM. In the test with Cavia porcellus [5], this compound yielded an Inhibition of 27%.

In turn, `CC(CCCC(=O)O)c1cccc(OCc2ccc3ccccc3n2)c1` (stereo unspecified) returned an IC50 in the test listed under Cavia porcellus [1] of 500 nM. In test [3], the Ki came to 90 nM.

As to `CC(CCC(=O)O)Cc1ccc(OCc2ccc3ccccc3n2)cc1` (stereo unspecified), in the test listed under Cavia porcellus [1], the IC50 stood at 100 nM. The Ki in test [3] is 43 nM.

Consider `CCCc1c(OCC(O)COc2ccc3c(=O)cc(C(=O)O)oc3c2CCC)ccc(C(C)=O)c1O` (stereo unspecified) [FPL-55712], for which, in the test listed under Cavia porcellus [1], the IC50 amounted to 800 nM. Further, the ED50 result with Cavia porcellus [7] and in the test with Cavia porcellus [8] was “inactive” throughout.

In the test listed under Cavia porcellus [1], `c1ccc(C(CCc2nnn[nH]2)Cc2ccc(OCc3ccc4ccccc4n3)cc2)cc1` (stereo unspecified) registered an IC50 of 14 nM. The compound also came in with a Ki in test [3] of 8 nM.

For the compound `c1cc(OCCCc2nnn[nH]2)cc(OCc2ccc3ccccc3n2)c1`, in the test listed under Cavia porcellus [1], the IC50 came to 79 nM. Also, the Ki in test [3] was 42 nM.

For `CC(Cc1cccc(OCc2ccc3ccccc3n2)c1)CC(C)C(=O)O` (stereo unspecified), the IC50 in the test filed under Cavia porcellus [1] was 500 nM. The compound also showed an inhibitory constant (Ki) in test [3] of 24 nM.

For the compound `CCCC(CCc1nnn[nH]1)Cc1cccc(OCc2ccc3ccccc3n2)c1` (stereo unspecified), 16 nM corresponded to half-maximal inhibition in the test filed under Cavia porcellus [1] (IC50). The same compound registered an Inhibition in the test on Cavia porcellus [6] of 38%. The compound further displayed a Ki in test [3] of 11 nM.

For `CCCC(CCC(=O)O)Cc1ccc(OCc2ccc3ccccc3n2)cc1` (stereo unspecified), the IC50 in the test listed under Cavia porcellus [1] was 30 nM. Further, the results for the ED50 in the test with Cavia porcellus [2] and with Cavia porcellus [4] were 6.5 mg/kg and 9.7 mg/kg, respectively. In test [3], this compound gave a Ki of 21 nM.

Compound `CC(CCc1ccc(OCc2ccc3ccccc3n2)cc1)Cc1nnn[nH]1` (stereo unspecified) gave an IC50 in the test filed under Cavia porcellus [1] of 20 nM. In addition, in test [3], the inhibition constant Ki came out at 25 nM.

In the case of `CC(CCCc1nnn[nH]1)c1ccc(OCc2ccc3ccccc3n2)cc1` (stereo unspecified), in the test listed under Cavia porcellus [1], the IC50 came out at 170 nM. In test [3], this compound displayed a Ki of 43 nM.

For `CC(CCC(=O)O)Cc1cccc(OCc2ccc3ccccc3n2)c1` (stereo unspecified), the midpoint of inhibition in the test filed under Cavia porcellus [1], the IC50, lay at 500 nM. Also, in test [3], the Ki is 140 nM.

Take `O=C(O)CCC(Cc1ccc(OCc2ccc3ccccc3n2)cc1)c1ccccc1` (stereo unspecified): the IC50 in the test filed under Cavia porcellus [1] was found to be 65 nM. Besides, the values for the Inhibition in the test with Cavia porcellus [6] and in the test with Cavia porcellus [5] were 33% and 50%, respectively. This compound yielded a Ki in test [3] of 31 nM.

In the test filed under Cavia porcellus [1], `c1ccc2nc(COc3ccc(CC4CCCC4Cc4nnn[nH]4)cc3)ccc2c1` (stereo unspecified) showed an IC50 of 20 nM. Also, the ED50 in the test on Cavia porcellus [2] was found to be 10 mg/kg; in the test on Cavia porcellus [4] it was 12 mg/kg. In test [3], this compound displayed a Ki of 15 nM.

`c1cc(CCCCc2nnn[nH]2)cc(OCc2ccc3ccccc3n2)c1` showed an IC50 in the test filed under Cavia porcellus [1] of 105 nM. Further, the results for the Inhibition in the test on Cavia porcellus [6] and with Cavia porcellus [5] were 16% and 83%, respectively. This compound also displayed a Ki in test [3] of 20 nM.

As for `O=C(O)CCCCc1cccc(OCc2ccc3ccccc3n2)c1`, half-maximal inhibition in the test listed under Cavia porcellus [1] (IC50) required 370 nM. For the same compound, the Ki in test [3] was determined as 100 nM.

The compound `O=C(O)CCCCc1ccc(OCc2ccc3ccccc3n2)cc1` returned an IC50 in the test filed under Cavia porcellus [1] of 450 nM. This compound registered a Ki in test [3] of 110 nM.

For `c1ccc(C(CCc2nnn[nH]2)Cc2cccc(OCc3ccc4ccccc4n3)c2)cc1` (stereo unspecified), the IC50 in the test listed under Cavia porcellus [1] was 24 nM. Further, the Inhibition in the test with Cavia porcellus [6] is listed as 61%. For the same compound, the Ki in test [3] is 14 nM.

With `CCCc1c(OCCCCc2nnn[nH]2)ccc(C(C)=O)c1O` [TOMELUKAST], the IC50 in the test listed under Cavia porcellus [1] came to 1500 nM. Further, the ED50 in the test on Cavia porcellus [2] and in the test on Cavia porcellus [4] was over 30 mg/kg throughout.

Consider `CC(CCCc1nnn[nH]1)c1cccc(OCc2ccc3ccccc3n2)c1` (stereo unspecified), for which the IC50 in the test filed under Cavia porcellus [1] worked out at 250 nM. Further, the Inhibition with Cavia porcellus [6] is reported as 62%. Further, in test [3], the Ki was 31 nM.

In the test filed under Cavia porcellus [1], `O=C(O)CCC(Cc1cccc(OCc2ccc3ccccc3n2)c1)c1ccccc1` (stereo unspecified) gave a 50% inhibitory concentration (IC50) of 56 nM. Besides, the figures for the Inhibition in the test with Cavia porcellus [6] and in the test on Cavia porcellus [5] were 78% and 100%, respectively. In addition, in test [3], the Ki is given as 52 nM.

In the test listed under Cavia porcellus [1], `CCCC(CCC(=O)O)Cc1cccc(OCc2ccc3ccccc3n2)c1` (stereo unspecified) had an IC50 of 70 nM. Besides, the Ki in test [3] came out at 50 nM.

Compound `O=C(O)CCCOc1ccc(OCc2ccc3ccccc3n2)cc1` yielded an IC50 in the test filed under Cavia porcellus [1] of 800 nM. The inhibition constant (Ki) in test [3] is given as 1200 nM.

`O=C(O)CC1CCCC1Cc1ccc(OCc2ccc3ccccc3n2)cc1` (stereo unspecified) returned an IC50 in the test listed under Cavia porcellus [1] of 90 nM. In test [3], this compound showed a Ki of 100 nM.
